Experimental data: ChEMBL document CHEMBL3813598, “Development of hydroxy-based sphingosine kinase inhibitors and anti-inflammation in dextran sodium sulfate induced colitis in mice” (Bioorg Med Chem, 2016)

Experiments:
Sphingosine kinase 1 [1] = molecular target: T1, Sphingosine kinase 1 (Homo sapiens, UniProt Q9NYA1); assay: Inhibition of GST-tagged full length human recombinant SPHK1 expressed in baculovirus using sphingosine as substrate preincubated for 10 mins measured after 1 hr by ADP-quest assay
T1 sequence (Q9NYA1 whole entry): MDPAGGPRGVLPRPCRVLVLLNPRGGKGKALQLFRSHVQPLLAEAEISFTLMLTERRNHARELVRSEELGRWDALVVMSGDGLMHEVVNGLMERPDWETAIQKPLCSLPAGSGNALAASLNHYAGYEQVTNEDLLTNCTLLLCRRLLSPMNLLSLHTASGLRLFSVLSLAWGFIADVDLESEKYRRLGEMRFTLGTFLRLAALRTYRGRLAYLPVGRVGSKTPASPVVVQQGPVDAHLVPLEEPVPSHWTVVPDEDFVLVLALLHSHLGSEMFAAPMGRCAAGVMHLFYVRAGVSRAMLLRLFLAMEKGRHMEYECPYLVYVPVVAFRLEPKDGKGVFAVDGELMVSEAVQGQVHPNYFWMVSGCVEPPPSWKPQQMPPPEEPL

Sphingosine kinase 2 [2] = molecular target: T2, Sphingosine kinase 2 (Homo sapiens, UniProt Q9NRA0); assay: Inhibition of GST-tagged full length human recombinant SPHK2 expressed in baculovirus using sphingosine as substrate preincubated for 10 mins measured after 1 hr by ADP-quest assay
T2 sequence (Q9NRA0 whole entry): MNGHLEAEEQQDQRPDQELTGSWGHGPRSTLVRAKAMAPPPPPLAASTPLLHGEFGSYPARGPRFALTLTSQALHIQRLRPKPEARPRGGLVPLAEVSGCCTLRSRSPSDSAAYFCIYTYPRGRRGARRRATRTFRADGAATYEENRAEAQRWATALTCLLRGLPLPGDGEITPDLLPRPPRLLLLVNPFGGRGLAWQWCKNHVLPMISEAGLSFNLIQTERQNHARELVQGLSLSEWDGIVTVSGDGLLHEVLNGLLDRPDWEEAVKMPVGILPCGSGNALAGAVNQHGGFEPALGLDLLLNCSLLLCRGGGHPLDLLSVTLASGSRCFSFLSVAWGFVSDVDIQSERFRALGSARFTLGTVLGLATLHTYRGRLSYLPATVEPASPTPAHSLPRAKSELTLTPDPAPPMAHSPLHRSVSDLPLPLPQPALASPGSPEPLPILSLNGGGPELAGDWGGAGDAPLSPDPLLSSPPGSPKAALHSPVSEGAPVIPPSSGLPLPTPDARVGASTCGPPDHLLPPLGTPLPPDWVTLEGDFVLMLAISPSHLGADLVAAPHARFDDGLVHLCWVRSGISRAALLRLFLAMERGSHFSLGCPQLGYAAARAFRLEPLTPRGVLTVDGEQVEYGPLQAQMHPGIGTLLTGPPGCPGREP
Outline: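 Human recombinant SphK1 or SphK2 with sphingosine substrate and ATP, tested in 384-well format. Enzyme was preincubated with compound for 10 min, then the reaction ran at 28 °C for 1 h. ADP Quest reagents A and B were added for 30 min at room temperature. Fluorescence was read at Ex 530/Em 590 nm. Values are mean of n = 3 in triplicate.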

Sphingosine kinase 2 [3] = molecular target: T2, Sphingosine kinase 2; assay: Inhibition of His-tagged full length human recombinant SPHK2 expressed in baculovirus infected fall armyworm Sf9 cell expression system using sphingosine as substrate by ADP-quest assay
Sphingosine kinase 1 [4] = molecular target: T1, Sphingosine kinase 1; assay: Inhibition of His-tagged full length human recombinant SPHK1 expressed in baculovirus infected fall armyworm Sf9 cell expression system using sphingosine as substrate by ADP-quest assay

| Structure (SMILES) | IC50 (Sphingosine kinase 1 [1]) [µM] | IC50 (Sphingosine kinase 2 [2]) [µM] | Ki (Sphingosine kinase 2 [3]) [µM] | Ki (Sphingosine kinase 1 [4]) [µM] |
| --- | --- | --- | --- | --- |
| COc1cccc(COc2ccc(/C=N/NC(=O)c3ccc(O)c(O)c3)cc2)c1 | 25.3 | 10.1 |  |  |
| O=C(N/N=C/c1cccc(OCc2ccccc2)c1)c1ccc2[nH]cnc2c1 | > 100 | > 100 |  |  |
| CC(C)(C)c1ccc(COc2cccc(/C=N/NC(=O)c3cc(O)c(O)c(O)c3)c2)cc1 | 35.2 | 62.2 |  |  |
| O=C(N/N=C/c1ccc(OCc2ccc(C(F)(F)F)cc2)cc1)c1cc(O)c(O)c(O)c1 | 37.4 | 15.6 |  |  |
| O=C(N/N=C/c1cccc(OCc2ccccc2F)c1)c1cc(O)c(O)c(O)c1 | > 100 | 98.9 |  |  |
| COc1ccc(COc2cccc(/C=N/NC(=O)c3cc(O)c(O)c(O)c3)c2)cc1 | > 100 | > 100 |  |  |
| COc1cccc(COc2cccc(/C=N/NC(=O)c3ccc(O)c(O)c3)c2)c1 | 5 | 4.6 |  |  |
| O=C(N/N=C/c1cccc(OCc2ccccc2C(F)(F)F)c1)c1cc(O)c(O)c(O)c1 | 19.6 | 16.3 |  |  |
| O=C(N/N=C/c1cccc(OCc2ccccc2Cl)c1)c1cc(O)c(O)c(O)c1 | 36.8 | 58.8 |  |  |
| N#Cc1ccc(COc2cccc(/C=N/NC(=O)c3cc(O)c(O)c(O)c3)c2)cc1 | 69.4 | 35.1 |  |  |
| Cc1ccc(COc2cccc(/C=N/NC(=O)c3cc(O)c(O)c(O)c3)c2)cc1 | 45.8 | 65.4 |  |  |
| O=C(N/N=C/c1cccc(OCc2ccc(C(F)(F)F)cc2)c1)c1cc(O)c(O)c(O)c1 | 16.3 | 22.1 |  |  |
| O=C(N/N=C/c1ccc(OCc2ccccc2C(F)(F)F)cc1)c1cccc(O)c1 | > 100 | > 100 |  |  |
| O=C(N/N=C/c1cccc(OCc2cccc3ccccc23)c1)c1cc(O)c(O)c(O)c1 | 31.3 | 40.6 |  |  |
| COc1cccc(COc2ccc(/C=N/NC(=O)c3cc(O)cc(O)c3)cc2)c1 | > 100 | > 100 |  |  |
| O=C(N/N=C/c1cccc(OCc2cccc(C(F)(F)F)c2)c1)c1cc(O)c(O)c(O)c1 | > 100 | > 100 |  |  |
| N#Cc1ccccc1COc1cccc(/C=N/NC(=O)c2cc(O)c(O)c(O)c2)c1 | 45.4 | 68.6 |  |  |
| O=C(N/N=C/c1cccc(OCc2ccc(Cl)cc2)c1)c1cc(O)c(O)c(O)c1 | > 100 | 61.2 |  |  |
| CC(C)(C)c1ccc(COc2ccc(/C=N/NC(=O)c3cc(O)c(O)c(O)c3)cc2)cc1 | 40.5 | 43.3 |  |  |
| O=C(N/N=C/c1cccc(OCc2ccc(F)cc2)c1)c1cc(O)c(O)c(O)c1 | > 100 | > 100 |  |  |
| COc1cccc(COc2ccc(/C=N/NC(=O)c3cccc(O)c3)cc2)c1 | > 100 | > 100 |  |  |
| O=C(N/N=C/c1cccc(OCc2ccccc2C(F)(F)F)c1)c1cc(O)cc(O)c1 | > 100 | > 100 |  |  |
| COc1cccc(COc2ccc(/C=N/NC(=O)c3ccc(O)cc3)cc2)c1 | > 100 | > 100 |  |  |
| O=C(N/N=C/c1ccc(OCc2ccccc2C(F)(F)F)cc1)c1ccc(O)c(O)c1 | 16.5 | 11.4 |  |  |
| COc1cccc(COc2cccc(/C=N/NC(=O)c3ccc(O)cc3)c2)c1 | > 100 | > 100 |  |  |
| COc1ccccc1COc1cccc(/C=N/NC(=O)c2cc(O)c(O)c(O)c2)c1 | 20.5 | 19.5 |  |  |

| Structure (SMILES) | IC50 (Sphingosine kinase 1 [1]) [µM] | IC50 (Sphingosine kinase 2 [2]) [µM] | Ki (Sphingosine kinase 2 [3]) [µM] | Ki (Sphingosine kinase 1 [4]) [µM] |
| --- | --- | --- | --- | --- |
| Cc1cccc(COc2cccc(/C=N/NC(=O)c3cc(O)c(O)c(O)c3)c2)c1 | 52.1 | 78.7 |  |  |
| O=C(N/N=C/c1cccc(OCc2ccccc2C(F)(F)F)c1)c1ccc(O)c(O)c1 | 15.5 | 13.8 |  |  |
| O=C(N/N=C/c1ccc(OCc2ccccc2)cc1)c1cc(O)c(O)c(O)c1 | 22 | 28.5 |  |  |
| N#Cc1cccc(COc2ccc(/C=N/NC(=O)c3cc(O)c(O)c(O)c3)cc2)c1 | 45.8 | 22.6 |  |  |
| N#Cc1cccc(COc2cccc(/C=N/NC(=O)c3cc(O)c(O)c(O)c3)c2)c1 | 85.3 | > 100 |  |  |
| O=C(N/N=C/c1ccc(OCc2cccc(C(F)(F)F)c2)cc1)c1cc(O)c(O)c(O)c1 | 54.7 | 23.8 |  |  |
| O=C(N/N=C/c1cccc(OCc2ccccc2)c1)c1cc(O)c(O)c(O)c1 | 40.2 | 26.3 |  |  |
| O=C(N/N=C/c1cccc(OCc2ccccc2C(F)(F)F)c1)c1cccc(O)c1 | > 100 | > 100 |  |  |
| O=C(N/N=C/c1cccc(OCc2cccc(F)c2)c1)c1cc(O)c(O)c(O)c1 | > 100 | > 100 |  |  |
| Cc1ccc(COc2ccc(/C=N/NC(=O)c3cc(O)c(O)c(O)c3)cc2)cc1 | 32.7 | 44.5 |  |  |
| COc1cccc(COc2cccc(/C=N/NC(=O)c3cc(O)c(O)c(O)c3)c2)c1 | 8.57 | 8.7 |  |  |
| COc1ccc(COc2ccc(/C=N/NC(=O)c3cc(O)c(O)c(O)c3)cc2)cc1 | > 100 | > 100 |  |  |
| O=C(NCc1ccc(O)c(O)c1)C12CC3CC(C1)CC(c1ccc(Cl)cc1)(C3)C2 |  |  | 4.2 | 3.2 |
| O=C(N/N=C/c1ccc(OCc2ccc3ccccc3c2)cc1)c1cc(O)c(O)c(O)c1 | 20.6 | 30.2 |  |  |
| COc1cccc(COc2cccc(/C=N/NC(=O)c3cc(O)cc(O)c3)c2)c1 | > 100 | > 100 |  |  |
| N#Cc1ccccc1COc1ccc(/C=N/NC(=O)c2cc(O)c(O)c(O)c2)cc1 | > 100 | 44.5 |  |  |
| COc1cccc(COc2cccc(/C=N/NC(=O)c3cccc(O)c3)c2)c1 | > 100 | > 100 |  |  |
| Cc1ccccc1COc1cccc(/C=N/NC(=O)c2cc(O)c(O)c(O)c2)c1 | 63.2 | 81.2 |  |  |
| O=C(N/N=C/c1ccc(OCc2ccccc2C(F)(F)F)cc1)c1cc(O)c(O)c(O)c1 | 15 | 15.1 |  |  |
| N#Cc1ccc(COc2ccc(/C=N/NC(=O)c3cc(O)c(O)c(O)c3)cc2)cc1 | 27.7 | 17.8 |  |  |
| O=C(N/N=C/c1cccc(OCc2cccc(Cl)c2)c1)c1cc(O)c(O)c(O)c1 | > 100 | 67.4 |  |  |
| O=C(N/N=C/c1ccc(OCc2ccccc2C(F)(F)F)cc1)c1ccc(O)cc1 | > 100 | > 100 |  |  |
| COc1ccccc1COc1ccc(/C=N/NC(=O)c2cc(O)c(O)c(O)c2)cc1 | 18.4 | 26.6 |  |  |
| O=C(N/N=C/c1ccc(OCc2ccccc2C(F)(F)F)cc1)c1cc(O)cc(O)c1 | > 100 | > 100 |  |  |
| O=C(N/N=C/c1cccc(OCc2ccccc2C(F)(F)F)c1)c1ccc(O)cc1 | > 100 | > 100 |  |  |
| CCCCCCCCCCCCC/C=C/[C@@H](O)[C@H](CO)N(C)C [DIMETHYLSPINGOSINE] |  | 26.3 |  |  |
